Assays:
Rattus norvegicus [1] = species on record: Rattus norvegicus; experiment: Ability to inhibit N-formyl-methionyl-leucyl-phenylalanine (fMLP)-stimulated release of myeloperoxidase (MPO) from rat polymorphonuclear leukocytes (PMN).; type: functional
Method in brief: (§1)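 Peritoneal PMN were taken from Harlan Sprague-Dawley rats (150-250 g), with >90% viability by trypan blue and >90% PMN by Wright-Giemsa stain. Cells in suspension (2 × 10^7 cells/mL) were stimulated with 0.1 μM fMLP for 30 min at 37 °C in the presence of test agent. MPO in the supernatant was measured by MPO-catalyzed oxidation of o-dianisidine.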

Rattus norvegicus [2] = species on record: Rattus norvegicus; experiment: Tested for ability at 50 uM to inhibit N-formyl-methionyl-leucyl-phenylalanine (fMLP) stimulated release of Myeloperoxidase (MPO) from rat polymorphonuclear leukocytes (PMN); type: functional; method in brief: as §1

| Compound | IC50 (Rattus norvegicus [1]) [µM] | inhibition at 50 µM (Rattus norvegicus [2]) [%] |
| --- | --- | --- |
| CN(C)c1ccc(C(=O)/C=C/c2ccncc2)cc1 | 11 |  |
| CO/N=C(\C=C\c1ccncc1)c1cc(OC)c(OC)c(OC)c1 | > 100 |  |
| N#Cc1cccc(C(=O)/C=C/c2ccncc2)c1 | 85 |  |
| CSc1ccc(C(=O)/C=C/c2ccncc2)cc1 | 33 |  |
| N#Cc1ccc(C(=O)/C=C/c2ccncc2)cc1 | 123 |  |
| O=C(/C=C/c1ccncc1)c1ccc(C(F)(F)F)cc1 | 204 |  |
| O=C(/C=C/c1ccncc1)c1cccc(Cl)c1 | 69 |  |
| COc1cc(C(O)/C=C/c2ccncc2)cc(OC)c1OC (stereo not drawn) | > 100 |  |
| COc1cc(/C=C\C(=O)c2ccncc2)cc(OC)c1OC |  | 28 |
| CC(C)(C)c1ccc(C(=O)/C=C/c2ccncc2)cc1 | 47 |  |
| COc1cc(C(=O)/C=C/c2cc[n+](C)cc2)cc(OC)c1OC | > 50 |  |
| CN(C)c1cccc(C(=O)/C=C/c2ccncc2)c1 | 19 |  |
| COc1cc(C(=O)CCc2ccncc2)cc(OC)c1OC | > 100 |  |
| COc1cc(C(=O)/C=C/c2ccccn2)cc(OC)c1OC | 18 |  |
| COc1cc(C(=O)/C=C(\C)c2ccncc2)cc(OC)c1OC | > 100 |  |
| COc1cc(C(=O)/C(C)=C/c2ccncc2)cc(OC)c1OC | > 100 |  |
| COc1cc(C(=O)/C=C/c2cccnc2)cc(OC)c1OC | 30 |  |
| O=C(/C=C/c1ccncc1)c1ccco1 | 50 |  |
| O=C(/C=C/c1ccncc1)c1cccc(C(F)(F)F)c1 | 41 |  |
| O=C(/C=C/c1ccncc1)c1ccc(Cl)cc1 | 60 |  |
| O=C(/C=C/c1ccncc1)c1cccs1 | 30 |  |
| COc1cc(C(=O)/C=C/c2ccncc2)cc(OC)c1OC | 7 |  |

Now from value to compound, other results behind:

| IC50 (Rattus norvegicus [1]) [µM] | Compound | inhibition at 50 µM (Rattus norvegicus [2]) [%] |
| --- | --- | --- |
| 49 | O=C(/C=C/c1ccncc1)c1ccccc1 |  |
| > 100 | O=C(c1ccccc1)c1ccc2ncccc2c1 |  |
| > 100 | O=c1cc(-c2cccnc2)oc2ccccc12 |  |
| > 100 | O=C(c1ccccc1)c1cccc(-c2cccnc2)c1 |  |
| > 100 | O=C1c2ccccc2-c2cccc(-c3cccnc3)c21 |  |
| 39 | Cc1cccc(C(=O)/C=C/c2ccncc2)c1 |  |
| 16 | O=C(C#Cc1ccncc1)c1ccccc1 |  |
| > 100 | O=C(c1ccccc1)c1ccccc1-c1cccnc1 |  |
| > 100 | O=C1c2ccccc2-c2ccc(-c3cccnc3)cc21 |  |
| > 100 | O=C(c1ccccc1)c1ccc(-c2cccnc2)cc1 |  |
| > 100 | C(=C\c1noc2ccccc12)/c1ccncc1 |  |
